This is a sample that favours compounds with a hit; in the whole collection about 1.9% have one here.
Hsp70 activator: switches on Hsp70 transcription | AID 1203 | activation, % at 10 µM | 0.04% of 200,000 active | HeLa Hsp70 promoter luciferase reporter, luminescence; scaled: vehicle 0, proteasome-inhibitor control 100%;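 active = activation above the mean across all tested compounds plus 3 SD, cutoff set per campaign, cut at about 5.5% in these data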
Rad51 HR inh: blocks human Rad51 in homologous recombination; Q06609; hRad51 DNA strand exchange, fluorescence dequenching; inhibition, % at 10 µM; 0.085% of 200,000 active;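 active = inhibition above 40% at the single screening dose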
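Material: Human Rad51 nucleoprotein filaments preassembled on unlabelled ssDNA | Also added: Labelled 47-mer dsDNA for strand exchange | Dosing: Single dose, 10 µM final compound | Schedule: 30-min compound preincubation and 15-min exchange, both room temperature | Technique: Fluorescence dequenching at 485/520 nm | Measure: Percent inhibition relative to plate controls and blanks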
H9c2 TAG inh: inhibitors of triacylglycerol accumulation | AID 651582 | 0.66% of 230,000 active | inhibition, % at 12.5 µM | H9c2 cells, Nile Red lipid (TAG) fluorescence; cells loaded with 200 µM oleic acid;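 active = pattern-corrected inhibition of lipid staining of at least 50% with the nuclear-stain viability signal not falling by more than 50%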
ABHD5 PLIN5 PPI: blocks binding of human ABHD5 to perilipin-5; Q00G26+Q8WTS1; Split G. princeps luciferase complementation, luminescence, 4 h; inhibition, % at 4 µM; 0.78% of 360,000 active;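 active = inhibition above the mean inhibition across every tested compound plus 3 SD, cut at about 22% in these data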
Target sequence (Q00G26 whole entry, looked up): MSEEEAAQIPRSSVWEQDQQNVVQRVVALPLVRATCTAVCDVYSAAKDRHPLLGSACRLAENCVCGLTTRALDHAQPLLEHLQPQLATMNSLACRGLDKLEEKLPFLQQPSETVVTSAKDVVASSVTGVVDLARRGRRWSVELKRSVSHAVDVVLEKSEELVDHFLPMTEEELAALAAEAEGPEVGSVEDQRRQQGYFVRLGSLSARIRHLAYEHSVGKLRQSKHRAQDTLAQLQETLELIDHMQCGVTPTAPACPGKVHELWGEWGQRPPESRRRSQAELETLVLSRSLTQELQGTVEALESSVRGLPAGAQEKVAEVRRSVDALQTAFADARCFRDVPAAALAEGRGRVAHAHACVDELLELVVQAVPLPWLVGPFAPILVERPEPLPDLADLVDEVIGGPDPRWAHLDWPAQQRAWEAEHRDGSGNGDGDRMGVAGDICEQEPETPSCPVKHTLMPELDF
Target sequence (Q8WTS1 whole entry, looked up): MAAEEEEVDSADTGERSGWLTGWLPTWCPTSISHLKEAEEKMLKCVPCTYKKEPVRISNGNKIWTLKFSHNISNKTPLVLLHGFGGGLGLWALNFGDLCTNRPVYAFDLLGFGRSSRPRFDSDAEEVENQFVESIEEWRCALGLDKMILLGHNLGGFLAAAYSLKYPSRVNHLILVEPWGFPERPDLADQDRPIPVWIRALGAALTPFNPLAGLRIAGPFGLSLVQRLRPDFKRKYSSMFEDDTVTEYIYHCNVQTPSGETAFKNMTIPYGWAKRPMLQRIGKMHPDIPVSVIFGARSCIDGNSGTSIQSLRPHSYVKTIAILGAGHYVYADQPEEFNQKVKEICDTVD
HIF act: HIF pathway transcriptional activation; U2OS HRE-luciferase reporter, luminescence; normalized: DMSO 0%, desferrioxamine 100%; activation, % at 7.5 µM (by protocol); 0.32% of 300,000 active; AID 1910;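 active = mean activation of at least 10% of the iron chelator positive control signal, with at least half of replicates also reaching 10%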
GAA850 FXN act: increases GAA850 frataxin promoter reporter activity | HEK293 lucGAA850 FXN promoter luciferase reporter, 24 h; percent of 10 µM SAHA response | activation, % at 6 µM | 0.56% of 360,000 active;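 active = activation above the average of all compounds screened plus 3 SD, cutoff fixed separately per campaign, cut at about 7.5% in these data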
GAA30 FXN cntr: counter-screen for GAA850 frataxin promoter activators: GAA30 promoter activation; shares compounds with GAA850 FXN act; activation, % at 6 µM; 66% of 1,900 active; HEK293 lucGAA30 FXN promoter luciferase, 24 h; DMSO = 0%, 5 µM ipriflavone = 100%;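 active = mean activation above the mean of solvent-only control wells plus 3 SD, cut at about 22% in these data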;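 note: counterscreen of GAA850 promoter hits where activity marks nonselective or luminescence artifacts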
FXN GAA850 conf: confirmation of GAA850 frataxin (FXN) promoter activators; shares compounds with GAA850 FXN act; HEK293 lucGAA850 FXN promoter luciferase reporter, 24 h; 100% = activation by SAHA; activation, % at 6 µM; 86% of 1,900 active; AID 588351;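 active = mean activation above a set limit taken from the primary screen, cut at about 8% in these data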
Large screens that a line does not name were inactive (follow-up assays come after a bar, where shown).

Clc1ccc(Cn2c(/C=C/c3ccco3)nc3ccccc32)cc1	none (no result: Rad51 HR inh, H9c2 TAG inh)
Cc1ccc(Cn2c(/C=C/c3ccco3)nc3ccccc32)cc1	GAA850 FXN act 8.0 (no result: H9c2 TAG inh) | GAA30 FXN cntr 108.8 | FXN GAA850 conf 43.8
Cc1cc2nc(SCC(=O)Nc3ccccc3C(=O)O)[nH]c2cc1C	GAA850 FXN act 9.6 | GAA30 FXN cntr 62.1 | FXN GAA850 conf 18.1
CCCCC(=O)N(C)c1c(C)nc2ccc(C(=O)Nc3cccc(OC)c3)cn12	none (no result: Hsp70 activator, Rad51 HR inh, HIF act)
O=C1[C@H]2[C@@H](c3ccc(F)cc3)N3C(=O)N(c4cccc(Br)c4)C(=O)[C@@]3(Cc3ccccc3)[C@H]2C(=O)N1C1CCCCC1	none (no result: Hsp70 activator, Rad51 HR inh)
C=CCn1c(C)cc(C(=O)CN2NS(=O)(=O)c3ccccc3C2=O)c1C	GAA850 FXN act 7.7 | GAA30 FXN cntr inactive | FXN GAA850 conf 32
O=C1c2ccccc2C(=O)N1/N=C/c1ccc(Oc2ccc([N+](=O)[O-])cn2)cc1	none
COc1ccc(/C=C2\N=C(c3ccccc3)N(c3ccc(C(=O)O)cc3)C2=O)cc1OC	GAA850 FXN act 9.3 (no result: Hsp70 activator) | GAA30 FXN cntr 41.3 | FXN GAA850 conf 22.8
CC(=O)c1ccc(N2Cc3ccccc3C2=NC(=O)c2cccs2)cc1	none (no result: H9c2 TAG inh)
Cc1c(CCOC(=O)C23CC4CC(CC(C)(C4)C2)C3)sc[n+]1CC(=O)c1ccccc1	GAA850 FXN act 8.3 | GAA30 FXN cntr 30.9 | FXN GAA850 conf 19.9
CCOc1ccc(NC(=O)CCC(=O)NNC(=O)c2cccc([N+](=O)[O-])c2)cc1	none (no result: Hsp70 activator, Rad51 HR inh, HIF act)
Cn1c(=O)oc2cc(S(=O)(=O)N3CCC(C(=O)NCc4ccc(F)cc4)CC3)ccc21	GAA850 FXN act 11 | GAA30 FXN cntr inactive | FXN GAA850 conf inactive
NS(=O)(=O)c1cccc(NC(=O)Nc2ccccc2)c1	none (no result: Hsp70 activator)
COc1ccc(Nc2nc(N)nc(CSC(=S)N3CCCCC3)n2)cc1	GAA850 FXN act 8.2 (no result: H9c2 TAG inh) | GAA30 FXN cntr 69 | FXN GAA850 conf 23
N#C/C(=C\c1cccs1)C(=O)Nc1ccccn1	GAA850 FXN act 8.9 (no result: Hsp70 activator) | GAA30 FXN cntr 106.1 | FXN GAA850 conf 33.7
Cc1c(Cc2ccccc2)c(=O)[nH]c(=O)n1C	none (no result: Hsp70 activator, Rad51 HR inh, HIF act)
COc1cccc(NC(=O)CSc2nc3c(sc4ccccc43)c(=O)n2CCN(C)C)c1	none
CC1(C)CC(NC(=O)c2ccc(Cl)c(Cl)c2)CC(C)(C)N1	none (no result: Hsp70 activator, Rad51 HR inh)
COc1ccc(Nc2nc(N)nc(COc3ccc(OC)cc3)n2)cc1	none
NC(=O)c1cc(-c2ccccc2)nc(N2CCCCCC2)n1	none (no result: Rad51 HR inh)
Cc1nc(N2CCCCC2)[nH]c(=O)c1CN(C)N=O	none (no result: Hsp70 activator, Rad51 HR inh, HIF act)
Cc1cccn2c(=O)c(C(=O)NC3CC(C)CC(C)(C)C3)c(O)nc12 (stereo unspecified)	none (no result: Hsp70 activator, Rad51 HR inh)
Cn1c2ccccc2c(=O)c2ccc(C#CC3(N)CCCCC3)cc21	GAA850 FXN act 10 (no result: Hsp70 activator, Rad51 HR inh) | GAA30 FXN cntr 49 | FXN GAA850 conf 46
CCCOC(=O)c1c(N)sc(C(=O)OCC)c1C	GAA850 FXN act 14 (no result: Rad51 HR inh, H9c2 TAG inh) | GAA30 FXN cntr 64 | FXN GAA850 conf 25
COc1ccc(OCc2nc(N)nc(Nc3ccc(C)cc3)n2)cc1	GAA850 FXN act 8.8 | GAA30 FXN cntr 67 | FXN GAA850 conf 25
CC1CCC(=NO)C(=NO)C1 (stereo unspecified)	none (no result: Hsp70 activator, Rad51 HR inh, HIF act)
O=C(Cn1c(=O)oc2cc(S(=O)(=O)N3CCCCCC3)ccc21)NC1CCCCCCC1	GAA850 FXN act 16 | GAA30 FXN cntr inactive | FXN GAA850 conf 16
CNC(=O)COC(=O)c1ccc(Cl)c(S(N)(=O)=O)c1	none (no result: Hsp70 activator)
CCCCN1C(=O)C(CC(=O)NC2CCCCC2)CC(C(=O)N(C(C)C)C(C)C)=C1C (stereo unspecified)	none (no result: Hsp70 activator, Rad51 HR inh, HIF act)
Cc1ccc(C(=O)C(C)N(C(=O)c2ccc(Cl)cc2Cl)N2C(=O)CCCC2=O)cc1 (stereo unspecified)	none
CCN1C(=O)[C@H]2[C@@H](c3ccc(-c4ccc5c(c4)OCO5)cc3)N[C@@](Cc3ccccc3)(C(=O)OC)[C@H]2C1=O	none (no result: Hsp70 activator, Rad51 HR inh, HIF act)

High-throughput results from PubChem BioAssay.
